Reference: ChEMBL document CHEMBL4732188, “SARs of a novel series of s-triazine compounds targeting vimentin to induce methuotic phenotype” (Eur J Med Chem, 2021)
Active and inactive are the calls of the source. The calls are words filed in the database; no cut-off is given here.

How the values were obtained:
U-87 MG = assay: Antiproliferative activity against human U87 cells assessed as reduction in cell growth incubated for 4 days by cell-titer glo assay; assay type: functional, cell-based, U-87MG ATCC; settings: 96 h
How it was run: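 Cells grown in RPMI1640 with 10% FBS, 2 mM glutamine and penicillin-streptomycin at 37 °C, 5% CO₂. Viability read as ATP by CellTiter-Glo luminescence. IC50 as mean ± SD from triplicate experiments.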

U-87MG ATCC [1] = assay: Induction of vacuolization in human U87 cells at 1 uM by microscopic analysis
U-87MG ATCC [2] = assay: Induction of vacuolization in human U87 cells at 31.6 nM incubated for 4 days by microscopic analysis; assay type: functional, cell-based; settings: time 4.0 day
How it was run: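 Cytoplasmic vacuolization was first screened visually by microscope in U87 cells treated with each compound at 1. Positive compounds were then titrated down to 0.01. Each was scored by its minimal effective concentration: 5 if vacuoles were significant at 10 nM, 4 at 31.6 nM, and so on downward.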

U-87MG ATCC [3] = assay: Induction of methuosis in human U87 cells assessed as increase in size of cytoplasmic vacuoles at 10 nM measured after 24 hrs by […] staining based microscopic analysis; assay type: functional, cell-based
How it was run: (§1)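 U87 cells were cultured in RPMI1640 with 10% FBS at 37 °C, 5% CO₂, and compound-treated for 24 h across 0.01-10. Cytoplasmic vacuolization was imaged by microscopy, with time-lapse confocal tracking of vesicle movement, vacuole fusion, cell rounding and disintegration. Macropinocytic origin was checked by lucifer yellow uptake and by staining with ER and Golgi markers.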

U-87MG ATCC [4] = assay: Induction of methuosis in human U87 cells assessed as increase in intracellular vacuolization in para nuclear region at 10 nM measured < 2 hrs by microscopic analysis; assay type: functional, cell-based; settings: time hrs <2
U-87MG ATCC [5] = assay: Induction of methuosis in human U87 cells assessed as increase in number of cytoplasmic vacuoles at 10 nM measured after 24 hrs by […] staining based microscopic analysis; assay type: functional, cell-based; how it was run: as §1
U-87MG ATCC [6] = assay: Induction of methuosis in human U87 cells assessed as rounded cytoplasmic vacuoles at 10 nM measured after 24 hrs by […] staining based microscopic analysis; assay type: functional, cell-based; how it was run: as §1
U-87MG ATCC [7] = assay: Induction of methuosis in human U87 cells assessed as macropinocytosis by measuring cytoplasmic vacuolization at 10 nM incubated for 24 hrs by […] staining based confocal microscopic analysis; assay type: functional, cell-based; how it was run: as §1
U-87MG ATCC [8] = assay: Induction of methuosis in human U87 cells assessed as increase in accumulation of small vesicles at 10 nM measured after 24 hrs by […] staining based microscopic analysis; assay type: functional, cell-based; how it was run: as §1
U-87MG ATCC [9] = assay: Induction of methuosis in human U87 cells assessed as disintegrated cytoplasmic vacuoles at 10 nM measured after 24 hrs by […] staining based microscopic analysis; assay type: functional, cell-based; how it was run: as §1
Vimentin (Homo sapiens) = Vimentin (Homo sapiens) (UniProt P08670); assay: Binding affinity to vimentin in human U87 cells at 100 nM incubated for 2 hrs by MALDI-MS/MS analysis; assay type: cell-based
Sequence of Vimentin (Homo sapiens) (P08670 whole entry): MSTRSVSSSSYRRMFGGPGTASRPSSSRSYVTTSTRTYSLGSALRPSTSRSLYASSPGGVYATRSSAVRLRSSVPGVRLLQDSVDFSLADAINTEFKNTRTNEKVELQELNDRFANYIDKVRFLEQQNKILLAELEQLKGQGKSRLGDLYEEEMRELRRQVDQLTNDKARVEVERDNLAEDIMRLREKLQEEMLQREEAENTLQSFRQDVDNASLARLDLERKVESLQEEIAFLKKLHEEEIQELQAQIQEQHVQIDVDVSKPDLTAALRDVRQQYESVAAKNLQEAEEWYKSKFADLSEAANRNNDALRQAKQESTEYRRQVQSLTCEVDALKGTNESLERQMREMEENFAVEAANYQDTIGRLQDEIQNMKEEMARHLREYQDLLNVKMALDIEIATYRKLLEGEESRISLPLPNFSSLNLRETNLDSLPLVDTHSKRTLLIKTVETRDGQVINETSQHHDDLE
How it was run: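 Live U87 cells treated with the alkyne photoaffinity probe at 100 nM (DMSO control), then UV irradiated (315-385 nm, 30 min) through the flask bottom. Lysed in Hepes buffer pH 7.5 and click-reacted with biotin-N₃ (1 mM CuSO₄, 1 mM TCEP). Streptavidin-agarose enrichment, 10% SDS-PAGE separation, then LC-MS/MS identification.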

OVCAR-3 = assay: Induction of vacuolization in human OVCAR-3 cells at 100 nM by microscopic analysis; assay type: functional, cell-based
LNCaP = assay: Induction of vacuolization in human LNCaP cells at 100 nM by microscopic analysis; assay type: functional, cell-based
HepG2 = assay: Induction of vacuolization in human HepG2 cells at 100 nM by microscopic analysis; assay type: functional, cell-based
HCT-15 = assay: Induction of vacuolization in human HCT-15 cells at 100 nM by microscopic analysis; assay type: functional, cell-based
SK-MEL-28 = assay: Induction of vacuolization in human SK-MEL-28 cells at 100 nM by microscopic analysis; assay type: functional, cell-based
NCI-H522 = assay: Induction of vacuolization in human NCI-H522 cells at 100 nM by microscopic analysis; assay type: functional, cell-based

## O=C(Nc1ccc(F)cc1)Nc1ccc(Nc2nc(/C=C/c3cccc([N+](=O)[O-])c3)nc(N3CCOCC3)n2)cc1
U-87 MG
  IC50: 1.11 µM
U-87MG ATCC [1]
  Activity: Active

## O=C(Nc1ccc(F)cc1)Nc1ccc(Nc2nc(/C=C/c3ccc(Cl)cc3)nc(N3CCOCC3)n2)cc1
U-87 MG
  IC50: 2.5 µM
U-87MG ATCC [1]
  Activity: Active

## CN(C)CCCNC(=O)c1ccc(NC(=O)Nc2ccc(Nc3nc(/C=C/c4ccccc4)nc(N4CCOCC4)n3)cc2)cc1
U-87 MG
  IC50: 2.31 µM
U-87MG ATCC [1]
  Activity: Active

## O=C(Nc1ccc(Cl)cc1)Nc1cccc(Nc2nc(/C=C/c3ccccc3)nc(N3CCOCC3)n2)c1
U-87 MG
  IC50: 1 µM
U-87MG ATCC [1]
  Activity: inactive

## O=C(Nc1ccc(Cl)cc1)Nc1ccc(Nc2nc(/C=C/c3ccccc3)nc(N3CCOCC3)n2)cc1
U-87MG ATCC [2]
  Activity: Active
U-87MG ATCC [3]
  Activity: Active
U-87MG ATCC [4]
  Activity: Active
U-87MG ATCC [5]
  Activity: Active
U-87MG ATCC [6]
  Activity: Active
U-87 MG
  IC50: 4.79 µM
U-87MG ATCC [7]
  Activity: Active
U-87MG ATCC [1]
  Activity: Active
U-87MG ATCC [8]
  Activity: Active
U-87MG ATCC [9]
  Activity: Active

## O=C(Nc1ccc(Nc2nc(/C=C/c3ccc(Cl)cc3)nc(N3CCOCC3)n2)cc1)Nc1cccc(F)c1
U-87 MG
  IC50: 4.41 µM
U-87MG ATCC [1]
  Activity: Active

## CN1CCN(C(=O)c2ccc(NC(=O)Nc3ccc(Nc4nc(/C=C/c5ccccc5)nc(N5CCOCC5)n4)cc3)cc2)CC1
U-87 MG
  IC50: 0.23 µM
U-87MG ATCC [1]
  Activity: Active

## O=C(Nc1ccc(Cl)cc1)Nc1ccc(Nc2nc(/C=C/c3cccc([N+](=O)[O-])c3)nc(N3CCCC3)n2)cc1
U-87 MG
  IC50: 4.47 µM
U-87MG ATCC [1]
  Activity: inactive

## O=C(Nc1ccc(Cl)cc1)Nc1ccc(Nc2nc(/C=C/c3cccc([N+](=O)[O-])c3)nc(N3CC(O)C3)n2)cc1
U-87 MG
  IC50: 1.32 µM
U-87MG ATCC [1]
  Activity: inactive

## CN(C)CCNC(=O)c1ccc(NC(=O)Nc2ccc(Nc3nc(/C=C/c4ccccc4)nc(N4CCOCC4)n3)cc2)cc1
U-87 MG
  IC50: 2.48 µM
U-87MG ATCC [1]
  Activity: Active

## O=C(Nc1ccc(Nc2nc(/C=C/c3ccccc3)nc(N3CCOCC3)n2)cc1)Nc1ccc(C(=O)NCCN2CCOCC2)cc1
U-87 MG
  IC50: 0.55 µM
U-87MG ATCC [1]
  Activity: Active

## O=C(Nc1ccc(F)cc1)Nc1ccc(Nc2nc(/C=C/c3cccc(Cl)c3)nc(N3CCOCC3)n2)cc1
U-87 MG
  IC50: 1.33 µM
U-87MG ATCC [1]
  Activity: Active

## CN(C)C(=O)c1ccc(NC(=O)Nc2ccc(Nc3nc(/C=C/c4ccccc4)nc(N4CCOCC4)n3)cc2)cc1
U-87 MG
  IC50: 0.53 µM
U-87MG ATCC [1]
  Activity: Active

## CN1CCN(c2nc(/C=C/c3cccc([N+](=O)[O-])c3)nc(Nc3ccc(NC(=O)Nc4ccc(Cl)cc4)cc3)n2)CC1
U-87 MG
  IC50: 1.21 µM
U-87MG ATCC [1]
  Activity: inactive

## O=C(Nc1ccc(Cl)cc1)Nc1cccc(Nc2nc(/C=C/c3cccc(Cl)c3)nc(N3CCOCC3)n2)c1
U-87 MG
  IC50: 2.2 µM
U-87MG ATCC [1]
  Activity: inactive

## O=C(Nc1ccc(F)cc1)Nc1ccc(Nc2nc(/C=C/c3ccccc3)nc(N3CCOCC3)n2)cc1
U-87 MG
  IC50: 4.75 µM
U-87MG ATCC [1]
  Activity: Active

## CC1CCN(C(=O)c2ccc(NC(=O)Nc3ccc(Nc4nc(/C=C/c5ccccc5)nc(N5CCOCC5)n4)cc3)cc2)CC1
U-87 MG
  IC50: 0.87 µM
U-87MG ATCC [1]
  Activity: Active

## C#CCCC1(CCNC(=O)c2ccc(NC(=O)Nc3ccc(Nc4nc(/C=C/c5ccccc5)nc(N5CCOCC5)n4)cc3)cc2)N=N1
U-87MG ATCC [2]
  Activity: Active
Vimentin (Homo sapiens)
  Activity: Active

## CN(C)c1nc(/C=C/c2cccc([N+](=O)[O-])c2)nc(Nc2ccc(NC(=O)Nc3ccc(Cl)cc3)cc2)n1
U-87 MG
  IC50: 5.12 µM
U-87MG ATCC [1]
  Activity: inactive

## O=C(Nc1ccc(Nc2nc(/C=C/c3ccccc3)nc(N3CCOCC3)n2)cc1)Nc1ccc(C(=O)NCCN2CCCCC2)cc1
U-87 MG
  IC50: 1.11 µM
U-87MG ATCC [1]
  Activity: Active

## O=C(Nc1ccc(Cl)cc1)Nc1cccc(Nc2nc(/C=C/c3cccc([N+](=O)[O-])c3)nc(N3CCOCC3)n2)c1
U-87 MG
  IC50: 3.66 µM
U-87MG ATCC [1]
  Activity: inactive

## O=C(Nc1ccc(Nc2nc(/C=C/c3ccccc3)nc(N3CCOCC3)n2)cc1)Nc1ccc(C(=O)NCCN2CCCC2)cc1
U-87 MG
  IC50: 1.43 µM
U-87MG ATCC [1]
  Activity: Active

## O=C(Nc1ccc(Cl)cc1)Nc1ccc(Nc2nc(/C=C/c3cccc([N+](=O)[O-])c3)nc(N3CCOCC3)n2)cc1
OVCAR-3
  Activity: Active
LNCaP
  Activity: Active
HepG2
  Activity: Active
U-87 MG
  IC50: 1.71 µM
HCT-15
  Activity: Active
SK-MEL-28
  Activity: Active
U-87MG ATCC [1]
  Activity: Active
NCI-H522
  Activity: Active
